Converted amounts (≈) assume the structure as drawn.

The nature of data set [1]: Kinetic solubility of the compound. It is filed as physicochemical. Particulars: for solubility kinetic: read-out: Kinetic_solubility.
Data set [2] in a line: Cytotoxicity against human MCF7 neo/Her2 cells after 3 days by CellTiter-Glo assay. Conditions: MCF7, 72 h. In general terms: ATP-based viability assays read luminescence as a measure of living cells.
For a further data set, the system named is PC-3. The experiment in a line: Cytotoxicity against human PC3 cells after 4 days by CellTiter-Glo assay. Conditions: PC-3, 96 h.
The nature of data set [3]: Inhibition of mTORC2 in human NCI-PC3 cells assessed as inhibition of AKT phosphorylation.
A further data set deals with Cytochrome P450 3A4 (Homo sapiens, UniProt P08684). The experiment in a line: Time dependent inhibition of human CYP3A4 preincubated for 30 mins in presence of NADPH. The data set is classed as ADME. An outline of the steps: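 TDI IC50 is the inhibitor concentration giving 50% loss of CYP3A4 activity after a 30 min pre-incubation with NADPH. It is reported as clean where no IC50 could be measured.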

A short description of data set [4]: Plasma protein binding in mouse at 5 uM after 4 hrs by rapid equilibrium dialysis. Particulars: read-out: PPB (converted). It is filed as ADME, cell-free.
Data set [5] can be described thus: Plasma protein binding in human at 5 uM after 4 hrs by rapid equilibrium dialysis. The data set is classed as ADME, cell-free. Particulars: read-out: PPB (converted). (In general: Equilibrium dialysis compares concentrations on both sides of a semipermeable membrane.)
Data set [6] in a line: Plasma protein binding in rat at 5 uM after 4 hrs by rapid equilibrium dialysis. The data set is classed as ADME, cell-free. Conditions: read-out: PPB (converted).
A short description of data set [7]: Half life in mouse at 1 mg/kg, iv. The data set is classed as ADME, organism-based. Set-up: dose 1 mg/kg, route intravenous. Conditions: in vivo. The method, boiled down:
(§1)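 Mouse PK used iv dosing at 1 mg/kg as a 60% PEG solution and po dosing at 5 mg/kg as a suspension in MCT. Clearance, unbound clearance, Vss, t1/2 and oral bioavailability were derived from these doses.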

Data set [8] is described as follows: Oral bioavailability in mouse at 5 mg/kg. Particulars: in vivo. The data set is classed as ADME, organism-based. An outline of the steps: as §1
Data set [9] can be described thus: Volume of distribution at steady state in mouse at 1 mg/kg, iv. The data set is classed as ADME, organism-based. Set-up: dose 1 mg/kg, route intravenous. Particulars: in vivo, read-out: Vdss. The method, boiled down: as §1
Data set [10] is described as follows: Clearance in mouse at 1 mg/kg, iv. It is filed as ADME, organism-based. Set-up: dose 1 mg/kg, route intravenous. Particulars: in vivo. An outline of the steps:
as §1

A further data set has as its system Mus musculus. Kind of data set: Unbound clearance in mouse at 1 mg/kg, iv. It is filed as ADME, organism-based. On the set-up: dose 1 mg/kg, route intravenous. Particulars: in vivo. The method, boiled down: as §1
A short description of data set [11]: Clearance in mouse liver microsomes. It is filed as ADME, Microsome. (In general: Microsomes from liver hold many membrane-bound enzymes, among them those of drug oxidation.)
Data set [12] is described as follows: Clearance in rat liver microsomes. It is filed as ADME, Microsome.
Data set [13] in a line: Clearance in human liver microsomes. The data set is classed as ADME, Microsome.
Data set [14] is described as follows: Antitumor activity against human MCF7-neo/Her2 xenografted in nude mouse at 37 mg/kg, qd measured after 14 days. The data set is classed as functional. Conditions: 336 h, read-out: TGI.

Cytochrome P450 3A4, sequence (P08684 whole entry): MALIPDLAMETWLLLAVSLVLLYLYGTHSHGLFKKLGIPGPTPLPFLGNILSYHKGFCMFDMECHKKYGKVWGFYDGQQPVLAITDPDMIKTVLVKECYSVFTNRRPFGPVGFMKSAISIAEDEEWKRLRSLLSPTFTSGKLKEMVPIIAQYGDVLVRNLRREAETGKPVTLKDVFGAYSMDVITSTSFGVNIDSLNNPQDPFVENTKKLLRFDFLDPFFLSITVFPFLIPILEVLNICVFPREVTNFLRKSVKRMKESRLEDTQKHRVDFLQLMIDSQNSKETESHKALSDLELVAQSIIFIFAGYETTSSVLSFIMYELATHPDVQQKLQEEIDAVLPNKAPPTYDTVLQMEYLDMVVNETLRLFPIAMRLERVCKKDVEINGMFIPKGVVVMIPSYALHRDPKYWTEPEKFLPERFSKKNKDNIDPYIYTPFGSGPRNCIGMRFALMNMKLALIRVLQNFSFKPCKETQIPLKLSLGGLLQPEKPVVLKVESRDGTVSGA

Consider `CCNC(=O)Nc1ccc(-c2nc3c(c(N4CCOC[C@@H]4C)n2)C[C@H]2CC[C@@H]3N2C)cc1`, for which the Kinetic_solubility result in data set [1] is listed as “soluble”. The figures for the EC50 (in data set [2]; in the data set on PC-3) were 489 nM and 123 nM, respectively. The IC50 – broadly, the point on the concentration scale where inhibition reaches its midpoint – in data set [3] was determined as 16 nM.
On to `CCNC(=O)Nc1ccc(-c2nc3c(c(N4CCOC[C@@H]4C)n2)[C@H]2CC[C@@H](C3)N2C2COC2)cc1`, for which the solubility kinetic in data set [1] was over 75 µM. In addition, the IC50 is over 10000 nM on Cytochrome P450 3A4 and 29 nM in data set [3]. In addition, the EC50 (in general, the midpoint of the concentration-response curve) in [2] stood at 268 nM; with PC-3, 180 nM.
With `CCNC(=O)Nc1ccc(-c2nc3c(c(N4CCOC[C@@H]4C)n2)C[C@@H]2CC[C@H]3N2C(C)(C)C(=O)NC)cc1`, the Kinetic_solubility entry in [1] is listed as “soluble”. Also, the EC50 in data set [2] worked out at 17 nM; in the data set with PC-3, 13 nM. The IC50 in data set [3] was found to be 0.6 nM.
With `CCNC(=O)Nc1ccc(-c2nc3c(c(N4CCOC[C@@H]4C)n2)[C@@H]2CC[C@H](C3)N2C2COC2)cc1`, in data set [1], the solubility kinetic is over 75 µM. In addition, the values for the EC50 (in [2]; with PC-3) were 971 nM and 579 nM, respectively. Moreover, the IC50 in [3] turned out to be 45 nM.
`CCNC(=O)Nc1ccc(-c2nc3c(c(N4CCOC[C@@H]4C)n2)[C@H]2CC[C@@H](C3)N2C(C)=O)cc1`: the solubility kinetic in [1] was over 75 µM. Further, the IC50 was found to be 7300 nM on Cytochrome P450 3A4 and 30 nM in data set [3]. The figures for the EC50 (in data set [2]; in the data set with PC-3) were 460 nM and 180 nM, respectively.
`CCNC(=O)Nc1ccc(-c2nc3c(c(N4CCOC[C@@H]4C)n2)C[C@@H]2CC[C@H]3N2S(C)(=O)=O)cc1`: the fraction unbound at 4 h, 5 µM was 0.05 in data set [4], 0.14 in data set [5] and 0.1 in [6]. In [7], the half-life (commonly the time needed for the level to fall by half in the phase considered) was 1.02 h. In addition, in data set [8], the bioavailability worked out at 53%. Moreover, the Vd in [9] was 1.59 L/kg. Further, the clearance (usually the volume of plasma or blood freed of the substance per unit of time) in data set [10] amounted to 17.8 mL/min/kg. In the data set with Mus musculus, this molecule yielded a CL free of 342 mL/min/kg. Besides, the figures for the CLhep predicted in data set [11], in data set [12] and in data set [13] were 49 mL/min/kg, 26 mL/min/kg and 11 mL/min/kg, respectively. For the same molecule, in data set [1], the Kinetic_solubility entry is reported as “soluble”. The figures for the IC50 (on Cytochrome P450 3A4; in data set [3]) were 5000 nM and 1.6 nM, respectively. Further, the EC50 turned out to be 47 nM in data set [2] and 25 nM with PC-3.
On to `CCNC(=O)Nc1ccc(-c2nc3c(c(N4CCOC[C@@H]4C)n2)CN(C2COC2)CC3)cc1`, for which the solubility kinetic in data set [1] was found to be 40 µM (≈ 18.1 µg/mL). At Cytochrome P450 3A4, the IC50 came out at 2500 nM. The EC50 was 1200 nM in data set [2] and 797 nM with PC-3.
Regarding `CCNC(=O)Nc1ccc(-c2nc3c(c(N4CCOC[C@@H]4C)n2)C[C@@H]2CC[C@H]3N2C(C)=O)cc1`, the values for the fraction unbound at 4 h, 5 µM in data set [4], in data set [5] and in [6] were 0.02, 0.16 and 0.16, respectively. The half-life in data set [7] was 1.2 h. The bioavailability in data set [8] came to 40%. For the same molecule, in data set [9], the Vd stood at 0.54 L/kg. In data set [10], the clearance was 4.62 mL/min/kg. The same molecule displayed a CL free in the data set on Mus musculus of 200 mL/min/kg. Also, the CLhep predicted in [11] was 42 mL/min/kg; in [12] it was 24 mL/min/kg; in data set [13], 15 mL/min/kg. In addition, the Kinetic_solubility entry in data set [1] is on record as “soluble”. Besides, the EC50 in [2] is 61 nM; in the data set on PC-3, 16 nM. The IC50 in [3] stood at 2 nM.
Take `CCNC(=O)Nc1ccc(-c2nc3c(c(N4CCOC[C@@H]4C)n2)CCN(C2COC2)C3)cc1` [RG-7603]: the inhibition in vivo at 37 mg/kg in data set [14] was 60%. Also, the CL free in the data set on Mus musculus amounted to 100 mL/min/kg. The figures for the IC50 (in data set [2]; in the data set with PC-3) were 567 nM and 270 nM, respectively.
Regarding `CCNC(=O)Nc1ccc(-c2nc3c(c(N4CCOC[C@@H]4C)n2)[C@@H]2CC[C@H](C3)N2C)cc1`, the fraction unbound at 4 h, 5 µM in [4] was 0.54; in data set [5], 0.81; in data set [6], 0.8. This molecule also had a half-life in data set [7] of 1.07 h. Further, the bioavailability in data set [8] was found to be 82%. The Vd in data set [9] is 2.6 L/kg. This molecule also returned a clearance in data set [10] of 34 mL/min/kg. Moreover, the CL free in the data set with Mus musculus came out at 53 mL/min/kg. Besides, the CLhep predicted was 58 mL/min/kg in [11], 28 mL/min/kg in data set [12] and 15 mL/min/kg in [13]. Further, in data set [1], the solubility kinetic was over 75 µM. The EC50 in data set [2] turned out to be 158 nM; with PC-3, 152 nM. Further, the IC50 in data set [3] was 6.7 nM.
As for `CCNC(=O)Nc1ccc(-c2nc3c(c(N4CCOC[C@@H]4C)n2)[C@H]2CC[C@@H](C3)N2CC)cc1`, in data set [1], the solubility kinetic is over 75 µM. The results for the EC50 (in [2]; in the data set with PC-3) were 184 nM and 145 nM, respectively. Further, in data set [3], the IC50 was found to be 3.2 nM.
Turning to `CCNC(=O)Nc1ccc(-c2nc3c(c(N4CCOC[C@@H]4C)n2)C[C@@H]2CC[C@H]3N2C(=O)COC)cc1`, the fraction unbound at 4 h, 5 µM is 0.07 in data set [4], 0.27 in data set [5] and 0.21 in [6]. In data set [7], the half-life is 0.82 h. Also, the bioavailability in data set [8] is 47%. Besides, the Vd in data set [9] turned out to be 0.66 L/kg. This molecule also showed a clearance in data set [10] of 9.38 mL/min/kg. In the data set with Mus musculus, this molecule yielded a CL free of 134 mL/min/kg. Also, the CLhep predicted in data set [11] is 69 mL/min/kg; in [12], 31 mL/min/kg; in data set [13] it was 17 mL/min/kg. Also, the Kinetic_solubility entry in data set [1] is given as “soluble”. Further, the EC50 came to 36 nM in data set [2] and 47 nM with PC-3. Also, the 50% inhibitory concentration (IC50) in [3] turned out to be 2.2 nM.
For the molecule `CCNC(=O)Nc1ccc(-c2nc3c(c(N4CCOC[C@@H]4C)n2)[C@H]2CC[C@@H](C3)N2S(C)(=O)=O)cc1`, the solubility kinetic in data set [1] is over 75 µM. The values for the half-maximal inhibitory concentration (IC50) (at Cytochrome P450 3A4; in [3]) were 5000 nM and 18 nM, respectively. For the same molecule, the results for the EC50 (in data set [2]; in the data set with PC-3) were 806 nM and 260 nM, respectively.
Take `CCNC(=O)Nc1ccc(-c2nc3c(c(N4CCOC[C@@H]4C)n2)C[C@@H]2CC[C@H]3N2C)cc1`: the fraction unbound at 4 h, 5 µM was 0.14 in data set [4] and 0.32 in [6]. For the same molecule, the half-life in [7] is 1.3 h. Moreover, in data set [8], the bioavailability was 133%. Besides, the Vd in data set [9] worked out at 1.5 L/kg. The molecule also showed a clearance in data set [10] of 24 mL/min/kg. In the data set on Mus musculus, the CL free stood at 165 mL/min/kg. Further, the CLhep predicted was 50 mL/min/kg in [11], 22 mL/min/kg in [12] and 14 mL/min/kg in data set [13]. Also, in data set [1], the Kinetic_solubility result is on record as “soluble”. Besides, the EC50 came out at 84 nM in [2] and 37 nM in the data set with PC-3. In addition, the IC50 in data set [3] came to 2.1 nM.

(Values after ChEMBL document CHEMBL2331485, “Pyrimidoaminotropanes as potent, selective, and efficacious small molecule kinase inhibitors of the mammalian target of rapamycin (mTOR)” (J Med Chem, 2013).)
